Reference: ChEMBL document CHEMBL1133124, “N(2)-Aroylanthranilamide inhibitors of human factor Xa” (J Med Chem, 2000)

Biological target: Coagulation factor X (Homo sapiens) (UniProt P00742)
Experiment: Binding affinity for coagulation factor X as apparent association constant (Kass) derived from protease inhibition kinetics.
In short: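 Human fXa, 3.2 nM final, in tris/NaCl buffer pH 7.4 with HSA; inhibitor added in MeOH, then chromogenic substrate (0.3 mM stock in water) to start hydrolysis; rates read at 405 nm. Four to eight inhibitor concentrations, n = 3 each.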

Sequence of Coagulation factor X (Homo sapiens) (P00742 41-179 limits assumed): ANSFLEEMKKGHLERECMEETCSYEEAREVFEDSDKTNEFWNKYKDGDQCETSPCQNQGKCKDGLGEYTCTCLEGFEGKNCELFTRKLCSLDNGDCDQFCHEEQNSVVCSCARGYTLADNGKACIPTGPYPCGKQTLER
Sequence of Coagulation factor X (Homo sapiens) (P00742 235-488 limits assumed): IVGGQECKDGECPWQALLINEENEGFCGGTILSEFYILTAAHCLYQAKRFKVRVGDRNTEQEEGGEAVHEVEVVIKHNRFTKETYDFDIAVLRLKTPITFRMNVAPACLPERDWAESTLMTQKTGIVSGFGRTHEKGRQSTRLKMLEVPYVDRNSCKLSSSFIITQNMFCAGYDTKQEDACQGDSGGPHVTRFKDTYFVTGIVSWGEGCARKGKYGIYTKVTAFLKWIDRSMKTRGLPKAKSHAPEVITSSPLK

Structure (SMILES) | K ass
COc1ccc(NC(=O)c2ccccc2NC(=O)c2ccc(C(C)=O)cc2)cc1 | 450000 l M-1
COc1ccc(NC(=O)c2ccc(NC(C)=O)cc2NC(=O)c2ccc(C(C)(C)C)cc2)cc1 | 2.2e+06 l M-1
COc1ccc(NC(=O)c2ccccc2NC(=O)c2ccc(Cl)cc2)cc1 | 270000 l M-1
COc1ccc(NC(=O)c2ccccc2NC(=O)c2ccc(C)cc2)cc1 | 1.8e+06 l M-1
COc1ccc(NC(=O)c2ccc(NC(=O)CCC(=O)O)cc2NC(=O)c2ccc(C(C)(C)C)cc2)cc1 | 9.6e+06 l M-1
COc1ccc(NC(=O)c2ccccc2NC(=O)c2ccc(C(C)O)cc2)cc1 (centres undefined) | 400000 l M-1
COc1ccc(NC(=O)c2ccccc2NC(=O)c2ccc(C(N)=O)cc2)cc1 | 1.12e+06 l M-1
COc1ccc(NC(=O)c2ccc(NS(C)(=O)=O)cc2NC(=O)c2ccc(C(C)(C)C)cc2)cc1 | 3.9e+06 l M-1
CCc1ccc(NC(=O)c2ccccc2NC(=O)c2ccc(C(C)(C)C)cc2)cc1 | 1000 l M-1
COc1ccc(NC(=O)c2cc(NS(=O)(=O)c3ccccc3)ccc2NC(=O)c2ccc(C(C)(C)C)cc2)cc1 | 4.9e+06 l M-1
COc1ccc(NC(=O)c2cc(NS(C)(=O)=O)ccc2NC(=O)c2ccc(N(C)C)cc2)cc1 | 5.79e+07 l M-1
CC(C)(C)c1ccc(C(=O)Nc2ccccc2C(=O)Nc2ccc(Br)cc2)cc1 | 220000 l M-1
COc1ccc(NC(=O)c2cc(NC(=O)CCC(=O)O)ccc2NC(=O)c2ccc(C(C)(C)C)cc2)cc1 | 150000 l M-1
COc1ccc(C(=O)Nc2ccccc2NC(=O)c2ccc(N(C)C)cc2)cc1 | 1.87e+07 l M-1
COc1ccc(NC(=O)c2ccccc2NC(=O)c2cccc(Cl)c2)cc1 | 30000 l M-1
COc1ccc(NC(=O)c2ccc(N)cc2NC(=O)c2ccc(C(C)(C)C)cc2)cc1 | 6.3e+06 l M-1
COc1ccc(NC(=O)c2ccccc2NC(=O)c2ccc(C(F)(F)F)cc2)cc1 | 90000 l M-1
COc1ccc(NC(=O)c2ccc([N+](=O)[O-])cc2NC(=O)c2ccc(C(C)(C)C)cc2)cc1 | 80000 l M-1
COc1ccc(NC(=O)c2cc(N)ccc2NC(=O)c2ccc(N(C)C)cc2)cc1 | 7e+06 l M-1
COc1ccc(NC(=O)c2cc(NC(=O)CCC(=O)O)ccc2NC(=O)c2ccc(N(C)C)cc2)cc1 | 400000 l M-1
COc1ccc(NC(=O)c2ccc(NS(C)(=O)=O)cc2NC(=O)c2ccc(N(C)C)cc2)cc1 | 8e+06 l M-1
COc1ccc(NC(=O)c2cc(NC(C)=O)ccc2NC(=O)c2ccc(C(C)(C)C)cc2)cc1 | 40000 l M-1
COc1ccc(NC(=O)c2ccccc2NC(=O)c2cccc(C)c2)cc1 | 30000 l M-1
CC(C)(C)c1ccc(C(=O)Nc2ccccc2C(=O)Nc2ccc(OC(F)(F)F)cc2)cc1 | < 1000 l M-1

The next lines start with the values.

K ass | Structure (SMILES)
110000 l M-1 | CC(C)(C)c1ccc(C(=O)Nc2ccccc2C(=O)Nc2ccc(F)cc2)cc1
< 1000 l M-1 | COc1ccc(CCc2ccccc2NC(=O)c2ccc(OC)cc2)cc1
30000 l M-1 | COc1ccc(OCc2ccccc2NC(=O)c2ccc(OC)cc2)cc1
2.27e+07 l M-1 | COc1ccc(NC(=O)c2ccc(N)cc2NC(=O)c2ccc(N(C)C)cc2)cc1
30000 l M-1 | COc1ccc(/C=C/c2ccccc2NC(=O)c2ccc(OC)cc2)cc1
480000 l M-1 | COc1ccc(NC(=O)c2ccccc2NC(=O)c2ccc(C(C)(C)O)cc2)cc1
10000 l M-1 | COc1ccc(NC(=O)c2ccccc2NC(=O)c2ccc(Cl)c(Cl)c2)cc1
460000 l M-1 | CC(C)(C)c1ccc(C(=O)Nc2ccccc2C(=O)Nc2ccccc2)cc1
1.3e+06 l M-1 | COc1ccc(C(=O)Nc2ccccc2NC(=O)c2ccc(OC)cc2)cc1
3.4e+06 l M-1 | Cc1ccc(NC(=O)c2ccccc2NC(=O)c2ccc(C(C)(C)C)cc2)cc1
2.1e+06 l M-1 | COc1ccc(NC(=O)c2cc([N+](=O)[O-])ccc2NC(=O)c2ccc(C(C)(C)C)cc2)cc1
1.2e+06 l M-1 | COc1ccc(NC(=O)c2ccccc2NC(=O)c2ccc(OC)cc2)cc1
1e+06 l M-1 | CCOc1ccc(C(=O)Nc2ccccc2C(=O)Nc2ccc(OC)cc2)cc1
90000 l M-1 | COc1ccc(NC(=O)c2ccccc2NC(=O)c2cccc(N(C)C)c2)cc1
1.35e+07 l M-1 | COc1ccc(NC(=O)c2cc(NS(C)(=O)=O)ccc2NC(=O)c2ccc(C(C)(C)C)cc2)cc1
4.7e+06 l M-1 | COc1ccc(NC(=O)c2ccccc2NC(=O)c2ccc(C(C)(C)C)cc2)cc1
70000 l M-1 | COc1ccc(NC(=O)c2ccccc2C(=O)Nc2ccc(OC)cc2)cc1
30000 l M-1 | COc1ccc(C(=O)Nc2ccccc2C(=O)Nc2ccc(C(C)(C)C)cc2)cc1
2.5e+06 l M-1 | COc1ccc(NC(=O)c2cc(N)ccc2NC(=O)c2ccc(C(C)(C)C)cc2)cc1
1000 l M-1 | CC(C)(C)c1ccc(C(=O)Nc2ccccc2C(=O)Nc2ccc(C(F)(F)F)cc2)cc1
2.01e+07 l M-1 | COc1ccc(NC(=O)c2ccccc2NC(=O)c2ccc(N(C)C)cc2)cc1
620000 l M-1 | COc1ccc(NC(=O)c2ccc(NS(=O)(=O)c3ccccc3)cc2NC(=O)c2ccc(C(C)(C)C)cc2)cc1
9.6e+06 l M-1 | COc1ccc(NC(=O)c2ccc(NC(=O)CCC(=O)O)cc2NC(=O)c2ccc(N(C)C)cc2)cc1
7e+06 l M-1 | COc1ccc(NC(=O)c2ccccc2NC(=O)c2ccc(C(C)C)cc2)cc1
490000 l M-1 | CC(C)(C)c1ccc(C(=O)Nc2ccccc2C(=O)Nc2ccc(Cl)cc2)cc1
